Test results reported in paper PMC7221417 (European journal of medicinal chemistry, 2020).

Key:
[1] = tested on: zebrafish (Danio rerio) embryos; details: concentrations far less than its IC50 value in human cancer cells; cited from earlier work
[2] = tested on: MDA-MB-231 cells (ER- / triple negative breast cancer); experiment: Sulforhodamine B; assay type: cell-based, human; details: for Selectivity index (SI): IC50 (MCF12A) / IC50 (MDA-MB-231)
[3] = tested on: T47D cells (ER+ breast cancer); experiment: Sulforhodamine B; assay type: cell-based, human; details: for IC50: T47D
[4] = tested on: MCF7 cells (ER+ breast cancer); experiment: Sulforhodamine B; assay type: cell-based, human; details: for Selectivity index (SI): IC50 (MCF12A) / IC50 (MCF7)
[5] = tested on: MCF12A cells (non-cancerous breast); experiment: Sulforhodamine B; assay type: cell-based, human
[6] = tested on: H295R cells (adrenocortical carcinoma); experiment: Sulforhodamine B; assay type: cell-based, human
[7] = Stability in DMSO; assay type: physicochemical; details: for free anastrozole observed in DMSO (1H NMR): 2 mM, 15 min
[8] = molecular target: T1, aromatase (CYP19) in H295R cells (Homo sapiens, UniProt P11511); experiment: Tritiated water-release assay of aromatase activity in H295R cells; assay type: cell-based
T1 sequence (P11511 1-503): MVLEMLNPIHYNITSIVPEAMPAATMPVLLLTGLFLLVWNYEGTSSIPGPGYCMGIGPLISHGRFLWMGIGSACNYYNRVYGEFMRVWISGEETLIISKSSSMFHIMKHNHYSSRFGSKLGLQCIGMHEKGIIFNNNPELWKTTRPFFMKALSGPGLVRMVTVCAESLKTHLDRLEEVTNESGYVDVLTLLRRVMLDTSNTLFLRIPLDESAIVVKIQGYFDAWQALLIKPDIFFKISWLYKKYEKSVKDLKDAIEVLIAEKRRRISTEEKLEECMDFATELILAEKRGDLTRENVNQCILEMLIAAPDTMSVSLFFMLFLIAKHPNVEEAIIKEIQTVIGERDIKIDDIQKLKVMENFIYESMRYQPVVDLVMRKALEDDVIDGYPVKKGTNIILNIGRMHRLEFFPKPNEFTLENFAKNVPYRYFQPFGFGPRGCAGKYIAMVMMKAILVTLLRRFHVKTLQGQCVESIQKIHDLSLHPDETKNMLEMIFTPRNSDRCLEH
Method in brief: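 H295R cells were seeded at 100,000/well in DMEM/F-12 with Nu Serum and ITS for 24 h, then washed with PBS. They were incubated 1.5 h at 37 °C, 5% CO2, in phenol red-free DMEM/F-12 with 54nM 1β-3H-androstenedione plus test compound at 0.1, 1, 10, 100 nM. Released tritiated water was counted by liquid scintillation. Controls were cell-free blanks and 0.1% DMSO. Data are mean ± SD.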

[9] = Qualitative solubility in water and organic solvents; assay type: physicochemical
[10] = Stability in cell culture medium/DMSO; assay type: physicochemical; details: 10 μM, full DMEM/F12 medium (max 0.1% DMSO), 37 °C, 1.5 h, HPLC
Method in brief: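 Test compound at 10 μM in DMEM/F12 (0.1% DMSO, from DMSO stock) was held 1.5 h at 37 °C. Released ligand was extracted into diethyl ether, then cleaned on silica with acetone. The residue was redissolved in acetone with 100 μM hydrocortisone as external standard. It was run on C18 UHPLC with a 13 min water/acetonitrile gradient at 2 mL/min, with UV detection, and quantified against standard curves. Three replicates.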

[11] = tested on: zebrafish (Danio rerio) embryos; experiment: Zebrafish embryo toxicity assay; assay type: in vivo; details: 0.1, 0.5, 1 μM; 24-96 hpf; vs untreated control
Method in brief: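 Wild-type Danio rerio embryos were raised at 28.5 °C. From the 2- or 4-cell stage they were exposed in 5 mL fish medium to test compound at 0.1, 0.5, 1 μM (0.5% DMSO final). Medium was refreshed at 48 h. Mortality, gross morphology and hatching were scored by stereomicroscope every 24 h to 96 hpf, against an untreated control. Triplicates, 60 embryos per treatment from three crosses; mean ± SD.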

[12] = Solubility in culture medium/DMSO and water/DMSO by UV-Vis; assay type: physicochemical
Method in brief: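 Test compound in phenol red-free DMEM-F12 (0.1% DMSO) at 0.01, 0.1, 1, 5, 10, 20 μM, and in water (max 0.5% DMSO) at 1, 5, 10, 15 μM. Each solution was passed through a 0.2 μm syringe filter, then absorbance at 350–370 nm was read on a plate reader. A linear concentration–absorbance relationship was taken to indicate solubility.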

[13] = MDA-MB-231, 48 h exposure, SRB assay
[14] = MCF12A (non-cancerous), 48 h exposure, SRB assay
[15] = H295R, 48 h exposure, SRB assay

Which “hatching rate of zebrafish embryos” value [1] does the source give for `N.N.[Cl][Pt][Cl]` [cisplatin] here?
The value was “significant inhibition of hatching rate”.

And the “Selectivity index (SI)” value [2]?
Its value is 1.32.

And the IC50 [2, 13]?
Its IC50 is 32.4 µM.

What about the IC50 ([3]; 48 h exposure, SRB assay) of the same molecule?
Its IC50 is > 150 µM.

What about the “Selectivity index (SI)” value [4] of the same molecule?
The value was 2.12.

What about the IC50 ([4]; MCF7, 48 h exposure, SRB assay) of the same molecule?
The IC50 was 20.1 µM.

And the IC50 [5, 14]?
The IC50 was 42.7 µM.

What about the IC50 [6, 15] of the same molecule?
Its IC50 is 86.5 µM.

For `C1=CCCC=CCC1.CC(C)(C#N)c1cc(Cn2cncn2)cc(C(C)(C)C#N)c1.CC(C)(C#N)c1cc(Cn2cncn2)cc(C(C)(C)C#N)c1.[Cl-].[Cl-].[Ru+2]` [Complex 1, RuCOD(ATZ)2Cl2], which “free anastrozole observed in DMSO (1H NMR)” value [7] is on record?
The value was 25%.

Which IC50 ([2]; Homo sapiens, MDA-MB-231, 48 h) does the source give for `CC(C)(C#N)c1cc(Cn2cncn2)cc(C(C)(C)C#N)c1` [anastrozole, reference compound] here?
The IC50 was > 100 µM.

What about the inhibition at 0.01 µM ([8]; NCI-H295R, read-out: inhibition of aromatase activity) of the same molecule?
Its inhibition at 0.01 µM is ~50%.

And the IC50 ([3]; Homo sapiens, 48 h)?
The IC50 was > 100 µM.

And the IC50 ([4]; Homo sapiens, MCF7, 48 h)?
Its IC50 is > 100 µM.

And the IC50 ([5]; Homo sapiens, MCF-12A, 48 h)?
Its IC50 is > 100 µM.

And the IC50 ([6]; Homo sapiens, NCI-H295R, 48 h)?
Its IC50 is > 100 µM.

With RuCp(PPh3)2(ATZ)BF4 [Complex 2] as the molecule, how does the “solubility in organic solvents (qualitative)” value [9] read?
Its value is “soluble in acetone, alcohols and dimethyl sulfoxide (DMSO)”.

And the “solubility in water (qualitative)” value [9]?
The value was “poorly soluble in water”.

And the “released anastrozole in culture medium” value [10]?
The value was 4%.

What about the “Selectivity index (SI)” value [2] of the same molecule?
The value was 1.49.

And the IC50 [2, 13]?
The IC50 was 0.39 µM.

What about the “aromatase inhibitory activity at higher concentrations” value ([8]; above 10 nM (tested up to 100 nM), 1.5 h, H295R cells) of the same molecule?
Its value is “slight aromatase inhibitory activity”.

And the “inhibition of aromatase activity” value ([8]; up to 10 nM, 1.5 h, H295R cells)?
Its value is “No significant inhibition”.

And the “hatching delay of zebrafish embryos” value [11]?
Its value is “no apparent”.

What about the “mortality of zebrafish embryos” value [11] of the same molecule?
Its value is “no apparent”.

And the “phenotype changes of zebrafish embryos” value [11]?
The value was “no apparent”.

What about the “Selectivity index (SI)” value ([3]; IC50 (MCF12A) / IC50 (T47D)) of the same molecule?
The value was 1.81.

What about the IC50 ([3]; 48 h exposure, SRB assay) of the same molecule?
Its IC50 is 0.32 µM.

What about the “free anastrozole observed in DMSO (1H NMR)” value [7] of the same molecule?
The value was 2%.

And the “change of UV-Vis absorption spectrum in DMSO” value ([7]; over 1 h)?
Its value is “No apparent change”.

What about the “solubility in culture medium” value ([12]; full DMEM/F12 medium (0.1% DMSO)) of the same molecule?
Its value is ≥ 20 µM.

And the solubility in water ([12]; water (max 0.5% DMSO))?
Its solubility in water is ≥ 15 µM.

What about the “Selectivity index (SI)” value [4] of the same molecule?
The value was 1.16.

And the IC50 ([4]; MCF7, 48 h exposure, SRB assay)?
Its IC50 is 0.5 µM.

What about the IC50 [5, 14] of the same molecule?
The IC50 was 0.58 µM.

And the IC50 [6, 15]?
Its IC50 is 0.63 µM.

And the “Selectivity index (SI)” value ([6]; IC50 (MCF12A) / IC50 (H295R))?
Its value is 0.92.

Which “solubility in water (qualitative)” value [9] does the source give for `CC(C)(C#N)c1cc(Cn2cncn2)cc(C(C)(C)C#N)c1.CS(C)=O.[Cl-].[Cl-].[Cl-].[Cl-].[Na+].[Ru+3]` [Complex 3, Na[trans-RuCl4ATZ(DMSO)]] here?
The value was “soluble in water”.
